This is an account of results in ChEMBL document CHEMBL1135904, “Toward an optimal joint recognition of the S1' subsites of endothelin converting enzyme-1 (ECE-1), angiotensin converting enzyme (ACE), and neutral endopeptidase (NEP)” (J Med Chem, 2002).

In assay [1] the target is T1, Endothelin-converting enzyme 1 (Homo sapiens, UniProt P42892).
T1 sequence (P42892 whole entry): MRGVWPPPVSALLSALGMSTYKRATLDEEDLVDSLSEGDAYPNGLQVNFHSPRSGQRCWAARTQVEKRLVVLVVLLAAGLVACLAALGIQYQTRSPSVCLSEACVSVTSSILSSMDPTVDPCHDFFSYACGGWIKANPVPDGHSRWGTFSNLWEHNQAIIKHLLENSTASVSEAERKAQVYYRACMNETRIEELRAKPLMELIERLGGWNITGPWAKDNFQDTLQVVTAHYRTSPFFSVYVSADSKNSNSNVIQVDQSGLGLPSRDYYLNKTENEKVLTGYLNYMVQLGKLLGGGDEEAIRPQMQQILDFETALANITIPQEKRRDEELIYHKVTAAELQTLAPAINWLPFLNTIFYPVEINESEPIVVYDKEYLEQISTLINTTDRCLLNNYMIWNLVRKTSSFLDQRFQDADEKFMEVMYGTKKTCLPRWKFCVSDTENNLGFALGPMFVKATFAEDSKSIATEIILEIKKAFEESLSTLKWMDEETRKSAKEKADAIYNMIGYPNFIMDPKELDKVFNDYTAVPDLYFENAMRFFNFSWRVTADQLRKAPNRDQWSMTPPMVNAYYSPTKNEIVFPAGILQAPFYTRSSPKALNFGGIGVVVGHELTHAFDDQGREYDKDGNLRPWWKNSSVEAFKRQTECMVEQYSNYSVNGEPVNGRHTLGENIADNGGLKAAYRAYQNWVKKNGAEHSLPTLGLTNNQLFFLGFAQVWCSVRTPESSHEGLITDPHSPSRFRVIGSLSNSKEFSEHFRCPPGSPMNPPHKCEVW
As to the kind of experiment: Inhibition activity towards human recombinant Endothelin-converting enzyme 1 (hECE-1c) expressed in Cos-7 cells. Type of assay: cell-based. The gist of the method: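 Recombinant human ECE-1c from Cos-7 cells, 4 µg total protein per well, preincubated 10 min at 37 °C in 50 mM tris-maleate pH 6-8 with or without rising inhibitor concentrations. Reaction started with 20 µM (Pya21-(p-NO2)Phe22)bigET(19-35) (Km 20 µM), run 1 h at 37 °C, stopped by cooling. Fluorescence read at ex 340/em 400 nm.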

For assay [2], the target named is T2, Angiotensin-converting enzyme (Rattus norvegicus, UniProt P47820).
T2 sequence (P47820 whole entry): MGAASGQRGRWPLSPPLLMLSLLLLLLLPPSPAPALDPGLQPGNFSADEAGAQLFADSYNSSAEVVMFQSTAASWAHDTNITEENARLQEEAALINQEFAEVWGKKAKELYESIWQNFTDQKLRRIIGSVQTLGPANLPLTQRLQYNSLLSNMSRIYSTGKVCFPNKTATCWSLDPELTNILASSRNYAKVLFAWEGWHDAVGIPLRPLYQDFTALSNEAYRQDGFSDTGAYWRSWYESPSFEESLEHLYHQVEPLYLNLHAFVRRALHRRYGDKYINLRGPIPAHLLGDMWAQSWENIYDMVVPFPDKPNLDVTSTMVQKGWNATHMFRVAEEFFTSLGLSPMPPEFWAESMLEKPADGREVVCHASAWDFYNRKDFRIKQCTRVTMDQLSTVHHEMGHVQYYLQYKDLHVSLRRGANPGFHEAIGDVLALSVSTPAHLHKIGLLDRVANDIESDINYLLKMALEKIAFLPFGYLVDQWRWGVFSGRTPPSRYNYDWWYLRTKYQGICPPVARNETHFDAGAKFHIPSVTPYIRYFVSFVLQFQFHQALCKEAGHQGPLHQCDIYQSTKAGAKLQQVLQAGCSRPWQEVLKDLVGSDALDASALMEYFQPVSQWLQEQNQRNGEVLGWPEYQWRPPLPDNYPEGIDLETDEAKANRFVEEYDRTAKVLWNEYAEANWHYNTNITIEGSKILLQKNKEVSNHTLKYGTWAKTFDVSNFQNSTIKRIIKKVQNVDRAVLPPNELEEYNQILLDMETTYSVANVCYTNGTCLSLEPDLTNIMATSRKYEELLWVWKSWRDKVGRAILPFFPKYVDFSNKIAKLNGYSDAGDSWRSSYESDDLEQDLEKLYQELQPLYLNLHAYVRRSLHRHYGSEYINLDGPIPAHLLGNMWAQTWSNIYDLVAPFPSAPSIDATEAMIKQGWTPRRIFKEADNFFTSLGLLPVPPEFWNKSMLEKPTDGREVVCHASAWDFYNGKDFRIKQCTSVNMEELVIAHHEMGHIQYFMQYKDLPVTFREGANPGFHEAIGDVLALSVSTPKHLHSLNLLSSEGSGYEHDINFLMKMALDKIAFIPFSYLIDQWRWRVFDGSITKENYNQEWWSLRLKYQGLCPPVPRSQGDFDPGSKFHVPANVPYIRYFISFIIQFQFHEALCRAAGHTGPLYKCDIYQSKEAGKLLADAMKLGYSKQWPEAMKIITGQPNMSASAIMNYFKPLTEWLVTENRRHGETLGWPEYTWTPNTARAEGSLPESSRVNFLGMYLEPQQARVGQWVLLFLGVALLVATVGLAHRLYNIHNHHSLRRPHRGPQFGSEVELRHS
As to the kind of experiment: Inhibition of Angiotensin I converting enzyme (ACE) purified from rat testis. The gist of the method:
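ACE purified from rat testis, final 0.02 pmol/100 µL, preincubated 10 min at 37 °C with or without various inhibitor concentrations in 50 mM Tris/HCl/NaCl 1% pH 7.4. Then 50 µM N-Cbz-Phe-His-Leu (Km 50 µM) added for 30 min. Stopped with 2 N NaOH and diluted with water. Released His-Leu measured fluorometrically.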

A further assay concerns the target T3, Neprilysin (Oryctolagus cuniculus, UniProt P08049).
T3 sequence (P08049 whole entry): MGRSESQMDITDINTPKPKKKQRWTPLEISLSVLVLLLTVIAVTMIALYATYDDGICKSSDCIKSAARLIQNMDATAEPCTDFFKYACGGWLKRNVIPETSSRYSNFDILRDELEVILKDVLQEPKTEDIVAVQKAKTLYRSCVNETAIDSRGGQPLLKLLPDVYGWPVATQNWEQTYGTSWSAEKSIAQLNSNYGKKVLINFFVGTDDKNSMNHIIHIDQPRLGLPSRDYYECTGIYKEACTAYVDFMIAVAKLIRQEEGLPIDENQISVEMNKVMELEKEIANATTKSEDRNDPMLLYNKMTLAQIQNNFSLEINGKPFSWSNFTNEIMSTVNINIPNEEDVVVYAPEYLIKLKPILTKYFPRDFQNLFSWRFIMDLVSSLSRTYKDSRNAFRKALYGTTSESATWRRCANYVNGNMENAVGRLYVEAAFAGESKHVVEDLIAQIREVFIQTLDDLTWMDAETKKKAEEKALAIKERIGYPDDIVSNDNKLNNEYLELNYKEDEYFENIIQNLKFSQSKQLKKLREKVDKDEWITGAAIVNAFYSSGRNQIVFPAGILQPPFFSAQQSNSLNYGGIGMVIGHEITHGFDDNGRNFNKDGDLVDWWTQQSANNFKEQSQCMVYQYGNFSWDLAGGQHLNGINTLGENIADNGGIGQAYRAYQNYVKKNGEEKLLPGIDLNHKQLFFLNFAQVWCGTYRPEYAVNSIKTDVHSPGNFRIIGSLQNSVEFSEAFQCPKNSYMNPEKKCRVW
Description: Inhibition of neutral endopeptidase (NEP) isolated from rabbit kidney. The gist of the method: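 Rabbit kidney NEP purified to homogeneity, final 250 ng/mL, preincubated 10 min at 37 °C with or without rising inhibitor concentrations in 50 mM Tris-HCl pH 7.4. Then 50 µM DGPA (Dansyl-Gly-(p-NO2)Phe-β-Ala; Km 37 µM) added for 1 h. Stopped with DMSO. Fluorescence read at ex 340/em 530 nm.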

The Ki is a measure of affinity in units of concentration, obtained from inhibition or displacement. `CC(c1cccc2ccccc12)C(CS)C(=O)NC(Cc1c[nH]c2ccccc12)C(=O)O` (configuration not stated): the Ki in assay [1] turned out to be 600 nM; in assay [2] it was 79 nM; on Neprilysin, 51 nM.

In the case of `C[C@@H](c1ccc(-c2ccccc2)cc1)[C@@H](CS)C(=O)N[C@@H](Cc1c[nH]c2ccccc12)C(=O)O`, the Ki is 135 nM in assay [1], 130 nM in assay [2] and 1.5 nM on Neprilysin.

In the case of `CC(c1ccc2ccccc2c1)C(CS)C(=O)NC(Cc1c[nH]c2ccccc12)C(=O)O` (configuration not stated), the Ki was found to be 980 nM in assay [1], 47 nM in assay [2] and 5.4 nM on Neprilysin.

On to `C[C@H](c1ccc(-c2ccccc2)cc1)[C@@H](CS)C(=O)N[C@@H](Cc1c[nH]c2ccccc12)C(=O)O`, for which the Ki was 190 nM in assay [1], 330 nM in assay [2] and 5 nM at Neprilysin.

Turning to `C[C@@H](c1ccccc1)[C@H](CS)C(=O)N[C@@H](Cc1c[nH]c2ccccc12)C(=O)O`, the values for the Ki (in assay [1]; in assay [2]; at Neprilysin) were 780 nM, 15 nM and 2.5 nM, respectively.

With `O=C(O)C(Cc1c[nH]c2ccccc12)NC(=O)C(CS)c1ccc(-c2ccccc2)cc1` (configuration not stated), the inhibitory constant (Ki) in assay [1] came to 4150 nM; in assay [2] it was 77 nM; on Neprilysin it was 135 nM.

As for `C[C@H](c1ccccc1)[C@@H](CS)C(=O)N[C@@H](Cc1c[nH]c2ccccc12)C(=O)O`, the figures for the Ki (in assay [1]; in assay [2]; on Neprilysin) were 580 nM, 290 nM and 5 nM, respectively.

As to `O=C(O)C(Cc1c[nH]c2ccccc12)NC(=O)C(CS)c1cccc2ccccc12` (configuration not stated), the Ki in assay [1] is 1560 nM; in assay [2] it was 150 nM; on Neprilysin, 22 nM.

As for `O=C(O)[C@H](Cc1c[nH]c2ccccc12)NC(=O)[C@H](CS)[C@H]1CCc2ccccc21`, the Ki in assay [1] is 26 nM; in assay [2], 43 nM; at Neprilysin, 0.7 nM.

On to `O=C(O)[C@H](Cc1c[nH]c2ccccc12)NC(=O)[C@H](CS)[C@@H]1CCc2ccccc21`, for which the Ki in assay [1] worked out at 680 nM; in assay [2], 170 nM; at Neprilysin, 27 nM.

In the case of `O=C(O)[C@H](Cc1c[nH]c2ccccc12)NC(=O)[C@@H](CS)[C@H]1CCc2ccccc21`, the Ki in assay [1] was 290 nM; in assay [2], 10 nM; at Neprilysin, 2.1 nM.

Regarding `O=C(O)[C@H](Cc1c[nH]c2ccccc12)NC(=O)[C@@H](CS)[C@@H]1CCc2ccccc21`, the Ki was 1140 nM in assay [1], 41 nM in assay [2] and 10 nM on Neprilysin.

Take `C[C@H](c1ccccc1)[C@H](CS)C(=O)N[C@@H](Cc1c[nH]c2ccccc12)C(=O)O`: the values for the Ki (in assay [1]; in assay [2]; at Neprilysin) were 100 nM, 29 nM and 2.2 nM, respectively.

Turning to `C[C@@H](c1ccc(-c2ccccc2)cc1)[C@H](CS)C(=O)N[C@@H](Cc1c[nH]c2ccccc12)C(=O)O`, the results for the Ki (in assay [1]; in assay [2]; at Neprilysin) were 920 nM, 38 nM and 35 nM, respectively.

`CC(c1ccc(-c2ccccc2)cc1)C(CS)C(=O)N[C@@H](Cc1c[nH]c2ccccc12)C(=O)O` (some centres not stated): the Ki worked out at 220 nM in assay [1], 62 nM in assay [2] and 4.8 nM at Neprilysin.

On to `O=C(O)C(Cc1c[nH]c2ccccc12)NC(=O)C(CS)c1cccc(-c2ccccc2)c1` (configuration not stated), for which the Ki amounted to 900 nM in assay [1], 150 nM in assay [2] and 35 nM at Neprilysin.

As to `O=C(O)[C@H](Cc1c[nH]c2ccccc12)NC(=O)[C@@H](CS)[C@H]1CCCc2ccccc21`, the values for the Ki (in assay [1]; in assay [2]; at Neprilysin) were 190 nM, 10 nM and 3 nM, respectively.

In the case of `O=C(O)[C@H](Cc1c[nH]c2ccccc12)NC(=O)[C@H](CS)[C@H]1CCCc2ccccc21`, the values for the Ki (in assay [1]; in assay [2]; at Neprilysin) were 250 nM, 76 nM and 3 nM, respectively.

In the case of `O=C(O)[C@H](Cc1c[nH]c2ccccc12)NC(=O)[C@H](CS)[C@@H]1CCCc2ccccc21`, the results for the Ki (in assay [1]; in assay [2]; on Neprilysin) were 1240 nM, 134 nM and 43 nM, respectively.

With `C[C@@H](c1ccccc1)[C@@H](CS)C(=O)N[C@@H](Cc1c[nH]c2ccccc12)C(=O)O`, the figures for the Ki (in assay [1]; in assay [2]; on Neprilysin) were 200 nM, 33 nM and 2.4 nM, respectively.

Consider `C[C@H](c1ccc(-c2ccccc2)cc1)[C@H](CS)C(=O)N[C@@H](Cc1c[nH]c2ccccc12)C(=O)O`, for which the Ki in assay [1] came out at 110 nM; in assay [2], 65 nM; on Neprilysin, 30 nM.

As to `O=C(N[C@@H](Cc1c[nH]c2ccccc12)C(=O)O)C(CS)[C@@H]1CCCc2ccccc21` (some centres not stated), the results for the inhibition constant (Ki) (in assay [1]; in assay [2]; at Neprilysin) were 670 nM, 26 nM and 8 nM, respectively.

With `O=C(O)C(Cc1c[nH]c2ccccc12)NC(=O)C(CS)C1CCCc2ccccc21` (configuration not stated), the Ki in assay [1] was 300 nM; in assay [2], 18 nM; at Neprilysin, 4.5 nM.

Turning to `CC(c1ccccc1)C(CS)C(=O)NC(Cc1c[nH]c2ccccc12)C(=O)O` (configuration not stated), the Ki worked out at 300 nM in assay [1], 40 nM in assay [2] and 3 nM at Neprilysin.
